Measurements reported in ChEMBL document CHEMBL2311272, “Design of a new fluorescent probe: pyrrole/imidazole hairpin polyamides with pyrene conjugation at their γ-turn” (Bioorg Med Chem, 2013).

Columns and labels:
[1] = Binding affinity to 5'-CCGAGTCCATACG-3' DNA (unknown origin) assessed as increase in fluorescence intensity at 200 nM by florescence assay relative to control
Summary of the method: (§1)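 Steady-state fluorescence of 200 nM pyrene conjugates mixed with target oligonucleotide duplex in 5 mM Na phosphate buffer, pH 7.0, 1% v/v DMF. Excitation at 345 nm, emission read at 386 nm. Measured at room temperature without oxygen removal. Intensity is compared with that of the conjugate alone.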

[2] = Binding affinity to 5'-CGTATGGACTCGG-3' DNA (unknown origin) assessed as increase in fluorescence intensity at 200 nM by florescence assay relative to control; summary of the method: as §1
[3] = Binding affinity to 5'-biotin-labeled GCTAGTC-CAGGCTTTTGCCTGGACTAGC-3' DNA (unknown origin) by surface plasmon resonance assay
Summary of the method: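 Biacore SPR at 25 °C. Biotinylated hairpin DNA is captured on a streptavidin SA chip. Polyamides are diluted from 4 mM DMSO stocks into HBS-EP (10 mM HEPES […], 0.15 M NaCl, 3 mM EDTA, 0.005% P20) with 0.1% DMSO, which is also the running buffer. Samples are injected at 5 μL/min over 6.25 nM–4 μM. Regeneration uses running buffer or 10 mM glycine-HCl, pH 1.5. KD is obtained by model fitting.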

Row | Structure (SMILES) | fold change (FC) [1] | fold change (FC) [2] | Kd [3]
1 | CN(C)CCCNC(=O)CCNC(=O)c1cc(NC(=O)c2cc(NC(=O)c3cc(NC(=O)c4nc(NC(=O)CCCNC(=O)c5cc(NC(=O)c6cc(NC(=O)c7nc(NC(=O)c8nc(NC(=O)CCNC(=O)CCNC(=O)CCCc9ccc%10ccc%11cccc%12ccc9c%10c%11%12)cn8C)cn7C)cn6C)cn5C)cn4C)cn3C)cn2C)cn1C | 3 | 3 | > 10 µM
2 | CC(=O)Nc1cn(C)c(C(=O)Nc2cn(C)c(C(=O)Nc3cc(C(=O)Nc4cc(C(=O)NCC[C@@H](NC(=O)CCNC(=O)CCCc5ccc6ccc7cccc8ccc5c6c78)C(=O)Nc5cn(C)c(C(=O)Nc6cc(C(=O)Nc7cc(C(=O)Nc8cc(C(=O)NCCC(=O)NCCCN(C)C)n(C)c8)n(C)c7)n(C)c6)n5)n(C)c4)n(C)c3)n2)n1 | 4 | 4 | 0.0173 µM
3 | CN(C)CCCNC(=O)CCNC(=O)c1cc(NC(=O)c2cc(NC(=O)c3cc(NC(=O)c4nc(NC(=O)CCCNC(=O)c5cc(NC(=O)c6cc(NC(=O)c7nc(NC(=O)c8nc(NC(=O)CCNC(=O)CCCc9ccc%10ccc%11cccc%12ccc9c%10c%11%12)cn8C)cn7C)cn6C)cn5C)cn4C)cn3C)cn2C)cn1C | 3 | 3 | > 10 µM
4 | CC(=O)Nc1cn(C)c(C(=O)Nc2cn(C)c(C(=O)Nc3cc(C(=O)Nc4cc(C(=O)NCC[C@@H](NC(=O)CCCc5ccc6ccc7cccc8ccc5c6c78)C(=O)Nc5cn(C)c(C(=O)Nc6cc(C(=O)Nc7cc(C(=O)Nc8cc(C(=O)NCCC(=O)NCCCN(C)C)n(C)c8)n(C)c7)n(C)c6)n5)n(C)c4)n(C)c3)n2)n1 | 7 | 7 | 1.74 µM
